# From ChEMBL document CHEMBL2010709, “Pinophilins A and B, inhibitors of mammalian A-, B-, and Y-family DNA polymerases and human cancer cell proliferation” (J Nat Prod, 2012)
# Active and inactive are the calls of the source. The rule behind the calls is not given here.
# Columns and labels:
# Bos taurus [1] = organism: Bos taurus; assay: Non-competitive inhibition of calf DNA polymerase alpha using ploy(dA)/oligo(dT)18 as substrate up to 30 uM by Lineweaver-Burk plot analysis
# How it was run: (§1)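 Kinetics ran in the standard pol assay at 37 °C for 60 min. Either poly(dA)/oligo(dT)18 (A/T = 2/1) or dTTP was varied, with inhibitor at 0, 10, 20 and 30 μM. Km and Vmax came from Lineweaver–Burk plots and Ki from Dixon plots. Pol α was purified from calf thymus by immunoaffinity chromatography.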
# DNA polymerase kappa [2] = target: T1, DNA polymerase kappa (Homo sapiens, UniProt Q9UBT6); assay: Competitive inhibition of human C-terminal-His6-tagged DNA polymerase kappa expressed in Escherichia coli using dTTP as substrate by Dixon plot analysis; how it was run: as §1
# T1 sequence (Q9UBT6 whole entry): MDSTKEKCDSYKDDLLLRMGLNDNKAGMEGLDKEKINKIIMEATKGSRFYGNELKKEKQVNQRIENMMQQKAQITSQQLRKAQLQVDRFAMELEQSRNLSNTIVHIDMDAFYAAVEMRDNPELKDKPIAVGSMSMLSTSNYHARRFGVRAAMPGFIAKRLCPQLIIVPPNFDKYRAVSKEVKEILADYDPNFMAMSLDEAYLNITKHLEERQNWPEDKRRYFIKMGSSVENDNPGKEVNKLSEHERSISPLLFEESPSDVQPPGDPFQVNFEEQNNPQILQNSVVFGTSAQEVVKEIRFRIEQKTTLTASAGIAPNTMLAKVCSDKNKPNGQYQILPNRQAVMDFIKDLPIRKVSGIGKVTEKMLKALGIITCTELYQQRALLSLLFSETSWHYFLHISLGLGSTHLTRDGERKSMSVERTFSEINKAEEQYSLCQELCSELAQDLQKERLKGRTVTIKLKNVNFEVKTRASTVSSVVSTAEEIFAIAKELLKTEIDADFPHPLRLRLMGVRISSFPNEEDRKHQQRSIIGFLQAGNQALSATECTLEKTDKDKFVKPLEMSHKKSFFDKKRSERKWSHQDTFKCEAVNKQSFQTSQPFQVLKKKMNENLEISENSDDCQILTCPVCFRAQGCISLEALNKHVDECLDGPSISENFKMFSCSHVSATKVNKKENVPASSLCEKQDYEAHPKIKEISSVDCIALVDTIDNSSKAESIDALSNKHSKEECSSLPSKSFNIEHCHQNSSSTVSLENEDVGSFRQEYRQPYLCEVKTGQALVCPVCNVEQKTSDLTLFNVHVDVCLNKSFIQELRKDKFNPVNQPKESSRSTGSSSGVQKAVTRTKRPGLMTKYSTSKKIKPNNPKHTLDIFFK
# DNA polymerase kappa [3] = target: T1, DNA polymerase kappa; assay: Non-competitive inhibition of human C-terminal-His6-tagged DNA polymerase kappa expressed in Escherichia coli using ploy(dA)/oligo(dT)18 as substrate by Dixon plot analysis; how it was run: as §1
# [4] = Competitive inhibition of calf DNA polymerase alpha using dTTP as substrate by Dixon plot analysis; set-up: species or system Bos taurus; how it was run: as §1
# [5] = Non-competitive inhibition of calf DNA polymerase alpha using ploy(dA)/oligo(dT)18 as substrate by Dixon plot analysis; set-up: species or system Bos taurus; how it was run: as §1
# Bos taurus [6] = organism: Bos taurus; assay: Competitive inhibition of calf DNA polymerase alpha using dTTP as substrate up to 30 uM by Lineweaver-Burk plot analysis; how it was run: as §1
smiles,measurement,setting,value
C/C=C/C1=CC2=CC(=O)[C@@](C)(OC(=O)c3c(C)cc(O)cc3O)[C@@H](O)[C@@H]2CO1 [PINOPHILIN A],inhibition,Bos taurus [1],Active
same,Ki,DNA polymerase kappa [2],9.85 µM
same,Ki,DNA polymerase kappa [3],18.1 µM
same,Ki,[4],9.6 µM
same,Ki,[5],13.8 µM
same,inhibition,Bos taurus [6],Active
